What was measured:
Cathepsin B = Cathepsin B (Homo sapiens, UniProt P07858); assay: The compound was evaluated for inhibition of cathepsin B from human liver
How it was run: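 Cathepsin B from human liver, assayed in 20 mM NaOAc pH 5.2, 0.5 mM DTT, 2% DMSO. Ki was obtained from Dixon plots (1/v versus inhibitor concentration, intersecting lines) using the average of triplicate assays.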

[1] = Selectivity ratio of Ki values for cathepsin B inhibition by those for calpain I inhibition
[2] = target: T1, Calpain-1 catalytic subunit (Sus scrofa, UniProt P35750); assay: The compound was evaluated for inhibition of Calpain 1 from porcine erythrocytes; type: cell-based
T1 sequence (P35750 whole entry): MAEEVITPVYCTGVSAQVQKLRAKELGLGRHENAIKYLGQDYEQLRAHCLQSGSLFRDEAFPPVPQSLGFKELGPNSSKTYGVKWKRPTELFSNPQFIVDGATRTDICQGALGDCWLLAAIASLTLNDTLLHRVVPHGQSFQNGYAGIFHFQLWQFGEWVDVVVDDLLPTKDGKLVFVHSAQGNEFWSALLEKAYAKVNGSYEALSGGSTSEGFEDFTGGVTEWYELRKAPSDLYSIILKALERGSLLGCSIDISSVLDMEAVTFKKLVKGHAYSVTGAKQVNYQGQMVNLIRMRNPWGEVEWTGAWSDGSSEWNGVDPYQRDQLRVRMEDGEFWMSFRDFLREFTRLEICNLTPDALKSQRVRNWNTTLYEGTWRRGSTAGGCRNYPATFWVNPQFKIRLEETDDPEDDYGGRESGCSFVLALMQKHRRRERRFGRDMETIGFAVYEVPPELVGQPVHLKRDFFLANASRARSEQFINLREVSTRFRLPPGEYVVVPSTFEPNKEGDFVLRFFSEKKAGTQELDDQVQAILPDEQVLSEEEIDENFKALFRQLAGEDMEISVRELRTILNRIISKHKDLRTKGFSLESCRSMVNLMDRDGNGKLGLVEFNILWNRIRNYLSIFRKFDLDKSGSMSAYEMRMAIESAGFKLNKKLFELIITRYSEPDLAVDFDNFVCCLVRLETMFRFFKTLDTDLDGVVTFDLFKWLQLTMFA
How it was run: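 Substrate was Suc-Leu-Tyr-AMC at two concentrations, inhibitor varied, and 5 mM CaCl2 started the reaction. Fluorescence increase (ex 370, em 440 nm) was read at ambient temperature. Ki came from Dixon plots of triplicate means.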

Row | Ki (Cathepsin B) [µM] | Selectivity ratio [1] | Ki [2] [µM] | Compound
1 | 6.78 | 9 | 0.75 | CC(C)[C@@H]1C[C@@]1(NC(=O)OCc1ccccc1)C(=O)N[C@@H](Cc1ccccc1)C(=O)C(=O)NCCc1ccccc1
2 | 1.26 | 0.2 | 6.15 | CC(C)[C@H]1C[C@]1(NC(=O)OCc1ccccc1)C(=O)N[C@@H](Cc1ccccc1)C(=O)C(=O)NCCc1ccccc1
3 | 4.56 | 0.1 | 40 | CC(C)[C@@H]1C[C@]1(NC(=O)OCc1ccccc1)C(=O)N[C@@H](Cc1ccccc1)C(=O)C(=O)NCCc1ccccc1
4 | 0.3 | 4 | 0.07 | CC(C)C[C@H](NC(=O)OCc1ccccc1)C(=O)N[C@@H](Cc1ccccc1)C(=O)C(=O)NCCc1ccccc1
5 | 5.05 | 0.5 | 11.1 | CC(C)[C@H]1C[C@@]1(NC(=O)OCc1ccccc1)C(=O)N[C@@H](Cc1ccccc1)C(=O)C(=O)NCCc1ccccc1
